Test [1] concerns antibenzothiostrobin mAb. The settings on record: ic-ELISA; cited from earlier work. A general note: ELISA stands for enzyme-linked immunosorbent assay.
Test [2] relates to antibenzothiostrobin mAb. The settings on record: competitive phage ELISA; cited from earlier work.
Test [3] has as its system antibenzothiostrobin mAb. The settings on record: noncompetitive FIA, synthetic peptide FITC-Ahx-CPDIWPTAWC; cited from earlier work.
In test [4] the test system is antibenzothiostrobin mAb. The settings on record: noncompetitive phage ELISA; cited from earlier work.
For test [5], the system named is antibenzothiostrobin mAb. The settings on record: competitive FIA, synthetic peptide FITC-Ahx-CSGLAEFMSC; cited from earlier work.
The subject of test [6] is antibenzothiostrobin mAb 4E8. Further details: species or system murine. The settings on record: ITC; ratio of binding constants versus monomer. In outline: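 Isothermal titration calorimetry at 25 °C. All samples were diluted in 10 mM BB and degassed. The mAb was in the cell, with water in the reference cell and buffer titrated as control. Peptide in the syringe was 260 μM (monomer), 150 μM (dimer) or 50 μM (tetramer). Run used 20 injections, 60 s initial delay and 1000 rpm stirring. N, K, ΔH and ΔS were obtained from a one-site fit, with a c value checked for quality.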
For orientation: In ITC the heat of successive injections is recorded.

The test system of test [7] is antibenzothiostrobin mAb. Kind of test: Inner filter effect immunoassay. It counts as binding, murine. The settings on record: ratio of SC50 values; analyte benzothiostrobin. In outline: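 Homogeneous competitive format. The UCNP probe was NaYF4:Yb,Er, amine-silica coated and glutaraldehyde-coupled to the monomer, dimer or tetramer peptidomimetic, and the absorber was mAb-conjugated gold nanoflowers. Standard and both probes were mixed in BB for 1 h at 37 °C with gentle shaking. Emission at 657 nm was read under 980 nm laser excitation. ΔI (I−I0) was plotted against log analyte concentration, and SC50 was taken as 50% signal saturation.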

The source of these data is paper PMC7059760 (ACS applied materials & interfaces, 2019).

≈ marks a conversion by molar mass, not a printed value. Where two headings read alike, the source gives them in different places.

As for `CO/C=C(/C(=O)OC)c1ccccc1CSc1nc2ccccc2s1` [benzothiostrobin], the IC50 in the test on antibenzothiostrobin mAb [1] was 7.55 ng/mL (≈ 0.0203 µM); with antibenzothiostrobin mAb [2], 0.94 ng/mL (≈ 0.00253 µM); in the test with antibenzothiostrobin mAb [5], 16.8 ng/mL (≈ 0.0452 µM). For the same molecule, the SC50 in the test with antibenzothiostrobin mAb [3] was 93.4 ng/mL; with antibenzothiostrobin mAb [4] it was 2.27 ng/mL.
In the case of “((Ac-CSGLAEFMSC)2K)2KK (bicyclic or more) [tetramer]”, in test [6], the “fold higher affinity for mAb compared to monomer” value is recorded as 13.6 fold. In the test on antibenzothiostrobin mAb [7], the “improvement of IFE-IA sensitivity compared to dimer” value was ~3 fold and the “improvement of IFE-IA sensitivity compared to monomer” value is on record as “approximately 6 fold”.
With “(Ac-CSGLAEFMSC)2KK (bicyclic or more) [dimer]”, in test [6], the “fold higher affinity for mAb compared to monomer” value is given as 1.87 fold.

By IC50 is commonly meant the concentration at which inhibition is half-maximal.
